{"data": "Results of several laboratories", "target": "Serine/threonine-protein kinase D1 (PRKD1, Homo sapiens, UniProt Q15139)", "note": "Lines come from different studies, so protocols differ."}
{"SMILES": "Cc1nc(Cc2cccc(C(F)(F)F)c2)sc1-c1ccc(C(N)=O)nc1", "test": "cell-free assay, competition with immobilised ligand", "conditions": "1 µM", "measurement": "remaining binding", "result": "93%"}
{"SMILES": "CCCCNc1ncc2c(-c3ccc(F)cc3)nn(C[C@H]3CC[C@H](N)CC3)c2n1", "test": "target engagement in cells, inhibitor, chemoproteomics", "conditions": "20 mM", "measurement": "inhibition", "result": "25%"}
{"SMILES": "Cc1c(C(=O)O)cc(-c2ccc(C3CCNCC3)cc2)c2ccc(-c3ccc(C(F)(F)F)cc3)cc12", "test": "binding, competition with immobilised ligand", "conditions": "1 µM", "measurement": "remaining binding", "result": "100%"}
{"SMILES": "O=C(Nc1cnn(-c2csc(C(=O)NC3COC3)c2)c1)Nc1c(F)cccc1Cl", "test": "enzyme activity, inhibitor", "conditions": "5 µM", "measurement": "remaining activity", "result": "90.7%"}
{"SMILES": "CC(C)(O)[C@H]1CC[C@H](Nc2ccc3ncc(-c4cccc(C(F)(F)F)c4)n3n2)CC1", "test": "enzyme activity, inhibitor", "conditions": "1 µM", "measurement": "remaining activity", "result": "99.5%"}
{"SMILES": "COc1cc(/C=C/C(=O)CC(=O)/C=C/c2ccc(O)c(OC)c2)ccc1O", "test": "enzyme activity, inhibitor", "conditions": "1 µM", "measurement": "activity vs control", "result": "79%"}
{"SMILES": "Cn1c(=O)n(-c2ccc(C(C)(C)C#N)cc2)c2c3cc(-c4cnc5ccccc5c4)ccc3ncc21", "test": "enzyme activity, inhibitor", "conditions": "10 µM", "measurement": "remaining activity", "result": "107%"}
{"SMILES": "Cn1cnc(Br)c1C1=CN(c2ncnc3[nH]cnc23)CCS1", "test": "enzyme activity, inhibitor, radiometric", "conditions": "2 µM", "measurement": "inhibition", "result": "91.4%"}
{"SMILES": "CNC(=O)Nc1ccc2c(c1)[C@@]1(CC2)OC(=O)N(CC(=O)N(Cc2ccc(F)cc2)[C@@H](C)C(F)(F)F)C1=O", "test": "cell-free assay, competition with immobilised ligand", "conditions": "1 µM", "measurement": "remaining binding", "result": "100%"}
{"SMILES": "FC(F)(F)Oc1cccc(-c2cnc3ccc(-c4ccncc4)nn23)c1", "test": "enzyme activity, inhibitor, radiometric", "conditions": "5 µM", "measurement": "activity vs control", "result": "158%"}
{"SMILES": "Cc1cnc(NC2CCOCC2)nc1-n1cnc(C(=O)NC(CN)c2cc(F)cc(Cl)c2)c1 (stereo not shown)", "test": "enzyme activity, inhibitor, radiometric", "conditions": "1 µM", "measurement": "remaining activity", "result": "0%"}
{"SMILES": "CN(C(=O)c1ccccc1)c1cc(N(C)c2ccc3c(c2)CCc2ccc(C(=O)NCCN4CCOCC4)cc2C3=O)ccc1F", "test": "cell-free assay, competition with immobilised ligand", "conditions": "1 µM", "measurement": "remaining binding", "result": "86%"}
{"SMILES": "CC(C)(C)c1nc2c(s1)c1nc(N)ncc1c1ccc(NS(=O)(=O)c3c(F)cccc3F)c(F)c12", "test": "enzyme activity, inhibitor, radiometric", "conditions": "1 µM", "measurement": "remaining activity", "result": "93%"}
{"SMILES": "O=C(N[C@H]1CCCCC/C=C\\C2C[C@@]2(C(=O)O)NC(=O)[C@@H]2C[C@@H](Oc3ccncc3)CN2C1=O)OC1CCCC1 (stereo partly shown)", "test": "binding, competition with immobilised ligand", "conditions": "1 µM", "measurement": "remaining binding", "result": "96%"}
{"SMILES": "O=C1NC(=O)c2cc(Nc3ccc(F)cc3)c(Nc3ccc(F)cc3)cc21", "test": "cell-free assay", "conditions": "0.5 µM", "measurement": "remaining signal", "result": "92.2%"}
{"SMILES": "COc1cc2ncnc(Nc3ccc(Oc4ccccc4)c(C)c3C)c2cc1OC", "test": "enzyme activity, inhibitor", "conditions": "1 µM", "measurement": "inhibition", "result": "-3%"}
{"SMILES": "CCOc1cc(-c2nncn2C)ccc1Nc1ncc2cc(C)nc(NCC(C)(C)C)c2n1", "test": "enzyme activity, inhibitor, FRET", "conditions": "1 µM", "measurement": "inhibition", "result": "37%"}
{"SMILES": "O=C(Nc1cnn(-c2csc(C(=O)NC3COC3)c2)c1)Nc1ccccc1Cl", "test": "enzyme activity, inhibitor", "conditions": "5 µM", "measurement": "remaining activity", "result": "114%"}
{"SMILES": "CNC(=O)c1cc(Oc2ccc(NC(=O)Nc3ccc(Cl)c(C(F)(F)F)c3)cc2)ccn1", "test": "enzyme activity, inhibitor", "conditions": "10 µM", "measurement": "inhibition", "result": "13%"}
{"SMILES": "Cc1ccc(C(=O)NCc2ccsc2)cc1C#Cc1cn(C(C)C)c2ncnc(N)c12", "test": "enzyme activity, inhibitor", "conditions": "1 µM", "measurement": "activity vs control", "result": "91%"}
{"SMILES": "Nc1nc(NC2CCCCC2)sc1C(=O)c1ccccc1", "test": "enzyme activity, inhibitor", "conditions": "10 µM", "measurement": "remaining activity", "result": "35%"}
{"SMILES": "Cn1cncc1C1=CN(c2ncnc3[nH]cnc23)CCS1", "test": "enzyme activity, inhibitor, radiometric", "conditions": "2 µM", "measurement": "inhibition", "result": "89.2%"}
{"SMILES": "CC(C)(O)c1cncc(-c2nc3ccc(F)cc3n2C2CC2)c1", "test": "cell-free assay, competition with immobilised ligand", "conditions": "1 µM", "measurement": "remaining binding", "result": "100%"}
{"SMILES": "Cc1ncc([N+](=O)[O-])n1C(=NO)c1ccccc1C(F)(F)F", "test": "enzyme activity, inhibitor", "conditions": "10 µM", "measurement": "inhibition", "result": "7.69%"}
{"SMILES": "Cn1c2ccccc2c2c3c(c4c5ccccc5n(CCC#N)c4c21)CNC3=O", "test": "cell-free assay", "conditions": "0.5 µM", "measurement": "remaining signal", "result": "17.3%"}
{"SMILES": "CC(C)(C)C(=O)c1sc(NC2CCCCC2)nc1N", "test": "enzyme activity, inhibitor", "conditions": "10 µM", "measurement": "remaining activity", "result": "85%"}
{"SMILES": "CCN(CC)c1ccc(C2=NNC(=O)CC2C)cc1[N+](=O)[O-] (stereo not shown)", "test": "enzyme activity, inhibitor", "conditions": "10 µM", "measurement": "remaining activity", "result": "14%"}
{"SMILES": "Cc1ccc(Nc2nccc(N(C)c3ccc4c(C)n(C)nc4c3)n2)cc1S(N)(=O)=O", "test": "enzyme activity, inhibitor", "conditions": "10 µM", "measurement": "inhibition", "result": "23%"}
{"SMILES": "O=C1Nc2ccc(Cl)cc2C1=Cc1cc(Cl)c(O)c(Cl)c1", "test": "cell-free assay", "conditions": "0.5 µM", "measurement": "remaining signal", "result": "91.5%"}
{"SMILES": "CS(=O)(=O)NCC[C@H](NC(=O)c1cncc2c1cnn2-c1ccc(F)cc1)c1ccnc(S(C)(=O)=O)c1", "test": "cell-free assay, competition with immobilised ligand", "conditions": "1 µM", "measurement": "remaining binding", "result": "92%"}
{"SMILES": "COc1cc(Nc2cnc(C#N)c(O[C@H](C)CN(C)C)n2)ncc1-c1cnn(C)c1", "test": "enzyme activity, inhibitor, radiometric", "conditions": "1 µM", "measurement": "remaining activity", "result": "106%"}
{"SMILES": "O=C(NC[C@@H]1[C@H]2CN(C(=O)OCc3cc(C(F)(F)F)cc(C(F)(F)F)c3)C[C@@H]12)c1ccc2[nH]nnc2c1", "test": "cell-free assay, competition with immobilised ligand", "conditions": "1 µM", "measurement": "remaining binding", "result": "100%"}
{"SMILES": "C[C@@H]1CCN(C(=O)CC#N)C[C@@H]1N(C)c1ncnc2[nH]ccc12", "test": "cell-free assay, inhibitor", "conditions": "0.5 µM", "measurement": "remaining signal", "result": "97.3%"}
{"SMILES": "CN(c1ncccc1CNc1nc(Nc2ccc3c(c2)CC(=O)N3)ncc1C(F)(F)F)S(C)(=O)=O", "test": "enzyme activity, inhibitor", "conditions": "1 µM", "measurement": "inhibition", "result": "49%"}
